Series [1] concerns Candida albicans. Briefly: Inhibition of Candida albicans CDR1 expressed in Saccharomyces cerevisiae AD assessed as reduction in nile red dye efflux at 70 uM after 30 mins by flow cytometry relative to control. The method, boiled down: (§1)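 AD-CDR1 or AD-MDR1 cells grown in YEPD at 30 °C with shaking from OD600 0.1 to 0.25, then resuspended as a 5% suspension in 1:2 YEPD:water. Nile Red (final 7 μM) added with or without compound at 70 μM, 30 min at 30 °C. Cells washed twice and 10,000 cells analysed by flow cytometry. Efflux rate expressed relative to untreated control cells. Means ± SD, three independent experiments.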

Series [2] deals with Saccharomyces cerevisiae. As to the kind of experiment: Resistance index, ratio of MIC80 for Saccharomyces cerevisiae AD over-expressing Candida albicans CDR1 to MIC80 for Saccharomyces cerevisiae AD1-8u(-). Type of series: functional. The method, boiled down: (§2)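 Yeast (10⁴ cells) grown in YEPD at 30 °C for 48 h with inhibitors at 0.25-400 μM (DMSO stocks); growth read by optical density, inhibitor-free growth set as 100%. MIC80 = concentration giving 80% growth inhibition. RI = MIC80 in AD-CDR1 or AD-MDR1 divided by MIC80 in control AD1-8u⁻. Means ± SD, duplicate samples, at least three independent experiments.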

Series [3] has as its system Saccharomyces cerevisiae. Briefly: Antifungal activity against Saccharomyces cerevisiae AD1-8u(-) after 48 hrs. Type of series: functional. The method in brief:
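S. cerevisiae AD1-8u⁻ control strain revived from glycerol stock on YEPD plates and grown in YEPD at 30 °C. 10⁴ cells exposed to compound at 0.25-400 μM for 48 h at 30 °C. Growth read as optical density, with no-inhibitor growth as 100%. MIC80 is the concentration giving 80% growth inhibition. Means ± SD of duplicates from at least three independent experiments.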

Series [4] deals with Saccharomyces cerevisiae. Briefly: Potentiation of fluconazole-induced antifungal activity against Saccharomyces cerevisiae AD1-8u(-) by checkerboard method. It is filed as functional. The method, boiled down: (§3)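 Checkerboard per CLSI in AD1-8u⁻ control, AD-CDR1 or AD-MDR1 cells (10⁴ cells) grown 48 h at 30 °C. Fluconazole 4-209 μM crossed with compound 0.25-400 μM. Growth read by optical density. FIC of each agent is its MIC in combination divided by its MIC alone. FICI is the sum of the fluconazole and compound FICs, with values below 0.5 taken as synergy.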

In series [5] the test system is Candida albicans. As to the kind of experiment: Inhibition of Candida albicans MDR1 expressed in Saccharomyces cerevisiae AD assessed as potentiation of fluconazole-induced antifungal activity against Saccharomyces cerevisiae AD by checkerboard method. The method in brief: as §3
Series [6] concerns Saccharomyces cerevisiae. As to the kind of experiment: Antifungal activity against Saccharomyces cerevisiae AD over-expressing Candida albicans CDR1 after 48 hrs. Type of series: functional. The method, boiled down: as §2
Series [7] deals with Candida albicans. Briefly: Inhibition of Candida albicans CDR1 expressed in Saccharomyces cerevisiae AD assessed as ratio of compound MIC80 in combinantion with fluconazole to compound alone MIC80 for Saccharomyces cerevisiae AD by checkerboard method. The method, boiled down:
(§4)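 Checkerboard per CLSI with 10⁴ cells of AD-CDR1, AD-MDR1 or AD1-8u⁻, grown 48 h at 30 °C. Fluconazole 4-209 μM crossed with compound 0.25-400 μM, growth read by optical density. Compound FIC is the compound MIC in combination with fluconazole divided by its MIC alone.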

The test system of series [8] is Candida albicans. Briefly: Inhibition of Candida albicans MDR1 expressed in Saccharomyces cerevisiae AD assessed as ratio of compound MIC80 in combinantion with fluconazole to compound alone MIC80 for Saccharomyces cerevisiae AD by checkerboard method. The method in brief:
as §4

Series [9] in a line: Lipophilicity, log P of the compound. Type of series: physicochemical. Conditions: octanol/water.
Series [10] deals with Saccharomyces cerevisiae. As to the kind of experiment: Synergistic antifungal activity against Saccharomyces cerevisiae AD1-8u(-) assessed as ratio of compound MIC80 in combinantion with fluconazole to compound alone MIC80 by checkerboard method. Type of series: functional. The method, boiled down: as §4
Series [11] deals with Saccharomyces cerevisiae. As to the kind of experiment: Resistance index, ratio of MIC80 for Saccharomyces cerevisiae AD over-expressing Candida albicans MDR1 to MIC80 for Saccharomyces cerevisiae AD1-8u(-). Type of series: functional. The method in brief: as §2
The subject of series [12] is Candida albicans. As to the kind of experiment: Inhibition of Candida albicans MDR1 expressed in Saccharomyces cerevisiae AD assessed as reduction in nile red dye efflux at 70 uM after 30 mins by flow cytometry relative to control. The method, boiled down: as §1
Background: In flow cytometry, cells or beads pass a laser one at a time.

The subject of series [13] is Candida albicans. As to the kind of experiment: Inhibition of Candida albicans CDR1 expressed in Saccharomyces cerevisiae AD assessed as potentiation of fluconazole-induced antifungal activity against Saccharomyces cerevisiae AD by measuring fold reduction in fluconazole MIC80 by checkerboard method. The method in brief: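 AD-CDR1 cells (10⁴) grown 48 h at 30 °C in a CLSI checkerboard, fluconazole 4-209 μM crossed with compound 0.25-400 μM, growth read by optical density. Fold reduction is derived from the fluconazole MIC alone versus the fluconazole MIC in combination.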

In series [14] the test system is Candida albicans. As to the kind of experiment: Inhibition of Candida albicans CDR1 expressed in Saccharomyces cerevisiae AD assessed as potentiation of fluconazole-induced antifungal activity against Saccharomyces cerevisiae AD by checkerboard method. The method in brief: as §3
The subject of series [15] is Saccharomyces cerevisiae. As to the kind of experiment: Antifungal activity against Saccharomyces cerevisiae AD over-expressing Candida albicans MDR1 after 48 hrs. It is filed as functional. The method in brief:
as §2

Converted amounts (≈) assume the structure as drawn.

For the molecule `C=C1CC[C@H]2[C@@H](/C=C(\C)C(=O)[C@@]3(O)C[C@H](C)[C@H](O)[C@@H]3[C@H]1OC(=O)c1cccc(C(F)(F)F)c1)C2(C)C`, the inhibition (usually the relative decrease from the control value, in per cent) in the series on Candida albicans [1] was 70%; with Candida albicans [12], 25%. In addition, the Ratio in the series on Saccharomyces cerevisiae [2] was found to be 0.99; with Candida albicans [7], 0.5; in the series with Candida albicans [8], 1; in the series on Saccharomyces cerevisiae [10], 1; with Saccharomyces cerevisiae [11] it was 0.87. Moreover, the MIC80 (commonly the lowest concentration that inhibits either 80% of growth or 80% of the strains tested, depending on the study) came to 988 µM (≈ 500 µg/mL) in the series on Saccharomyces cerevisiae [3], 982 µM (≈ 497 µg/mL) against Saccharomyces cerevisiae [6] and 867 µM (≈ 439 µg/mL) in the series with Saccharomyces cerevisiae [15]. Further, the figures for the “fractional inhibitory concentration index (FICI)” value in the series with Saccharomyces cerevisiae [4], with Candida albicans [5] and in the series on Candida albicans [14] were 2, 1.3 and 0.52, respectively. In addition, the logP (usually a log measure of how a compound divides between an organic and an aqueous phase) in series [9] is 3.41. For the same molecule, in the series on Candida albicans [13], the fold change (FC) was 52.

The record behind these values is ChEMBL document CHEMBL4020757, “Lathyrol and epoxylathyrol derivatives: Modulation of Cdr1p and Mdr1p drug-efflux transporters of Candida albicans in Saccharomyces cerevisiae model” (Bioorg Med Chem, 2017).
